Test results taken from ChEMBL document CHEMBL1154379, “Soluble polyphenols: synthesis and bioavailability of 3,4',5-tri(alpha-D-glucose-3-O-succinyl) resveratrol” (Bioorg Med Chem Lett, 2009).
Converted amounts (≈) assume the structure as drawn.

Key:
[1] = Solubility in pH 9 buffer; type: physicochemical
[2] = Cmax in intragastrically dosed rat at 0.09 mmol/kg after 10 mins; type: ADME, organism-based; set-up: dose 0.09 mmol/kg, route intragastric; conditions: in vivo, po
Outline: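 Rats dosed intragastrically, with the same animals receiving both resveratrol and the glucosylsuccinyl derivative. Blood was sampled over time. Circulating species were identified by HPLC-UV at 320 nm and LC–MS against synthesized phase II metabolite standards (sulfates, glucuronides), with confirmation by enzymatic treatment. Cmax was read from concentration–time curves.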

Rattus norvegicus [3] = assay: AUC in intragastrically dosed rat assessed as resveratrol level at 0.09 mmol/kg after 10 mins; type: ADME, organism-based, Plasma; set-up: time < 0.166667 hr, dose 0.09 mmol/kg, route intragastric; conditions: in vivo, po
Outline: (§1)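 Rats received intragastric doses, with the same animals given both resveratrol and the derivative to limit individual variability. Blood was sampled over time. Circulating resveratrol and its sulfate and glucuronide conjugates were identified by HPLC–UV at 320 nm and LC–MS against synthesized phase II metabolite standards, confirmed by enzymatic treatment. Cmax and AUC were taken from concentration–time curves.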

Rattus norvegicus [4] = assay: AUC in intragastrically dosed rat assessed as resveratrol sulfate level at 0.09 mmol/kg after 10 mins; type: ADME, organism-based, Plasma; set-up: dose 0.09 mmol/kg, time < 0.166667 hr, route intragastric; conditions: in vivo, po; outline: as §1
Rattus norvegicus [5] = assay: AUC in intragastrically dosed rat assessed as resveratrol glucuronide level at 0.09 mmol/kg after 10 mins; type: ADME, organism-based, Plasma; set-up: time < 0.166667 hr, dose 0.09 mmol/kg, route intragastric; conditions: in vivo, po; outline: as §1
Rattus norvegicus [6] = assay: AUC in intragastrically dosed rat assessed as resveratrol disulfate level at 0.09 mmol/kg after 10 mins; type: ADME, organism-based, Plasma; set-up: time < 0.166667 hr, dose 0.09 mmol/kg, route intragastric; conditions: in vivo, po; outline: as §1
Rattus norvegicus [7] = assay: AUC in intragastrically dosed rat assessed as total metabolite level at 0.09 mmol/kg after 10 mins; type: ADME, organism-based, Plasma; set-up: dose 0.09 mmol/kg, time < 0.166667 hr, route intragastric; conditions: in vivo, po; outline: as §1
[8] = Solubility in water at room temperature; type: physicochemical
[9] = Chemical stability in 1N HCl solution assessed as compound remaining at 37degC; type: physicochemical; conditions: buffer
Outline: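 The compound was incubated in 1 N HCl at 37 °C for 6 h and analysed by LC–MS. The amount remaining is expressed as % of the initial molar amount.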

Row | solubility [1] | Cmax [2] | AUC (Rattus norvegicus [3]) | AUC (Rattus norvegicus [4]) | AUC (Rattus norvegicus [5]) | AUC (Rattus norvegicus [6]) | AUC (Rattus norvegicus [7]) | solubility [8] | Stability [9] | SMILES
1 | 2.3 mg/mL (≈ 3.77 mM) | – | – | – | – | – | – | – | – | C[C@@H]1O[C@@H](OC[C@H]2O[C@@H](Oc3c(-c4ccc(O)c(O)c4)oc4cc(O)cc(O)c4c3=O)[C@H](O)[C@@H](O)[C@@H]2O)[C@H](O)[C@H](O)[C@H]1O [RUTIN]
2 | – | 1200 nM | 1.1 µM·h | 2.4 µM·h | 35.5 µM·h | 14.4 µM·h | 53.4 µM·h | – | – | Oc1ccc(/C=C/c2cc(O)cc(O)c2)cc1 [RESVERATROL]
3 | – | – | 0.2 µM·h | 3.5 µM·h | 21.2 µM·h | 27 µM·h | 51.8 µM·h | 90 mg/mL (≈ 88.7 mM) | 80% | O=C(CCC(=O)O[C@@H]1[C@@H](O)[C@@H](O)O[C@H](CO)[C@H]1O)Oc1ccc(/C=C/c2cc(OC(=O)CCC(=O)O[C@@H]3[C@@H](O)[C@@H](O)O[C@H](CO)[C@H]3O)cc(OC(=O)CCC(=O)O[C@@H]3[C@@H](O)[C@@H](O)O[C@H](CO)[C@H]3O)c2)cc1
